In ChEMBL document CHEMBL3580580, “Nodulisporiviridins A-H, Bioactive Viridins from Nodulisporium sp” (J Nat Prod, 2015):
The source made the active and inactive calls. The rule behind the calls is not given here.

Tests used:
[1] = molecular target: T1, Amyloid-beta precursor protein (Homo sapiens, UniProt P05067); assay: Inhibition of amyloid beta (1 to 42) (unknown origin) aggregation at 100 uM incubated at 37 degC for 16 hrs by thioflavin T fluorescence assay
How it was run: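 Aβ42 prepared at 40 μM in DMSO plus PBS (0.01 M, pH 6.6), mixed 2:1:1 with sample and 80 μM ThT stock. Shaken 15 min, incubated at 37 °C for 16 h, then ThT fluorescence read. Inhibition = (F0−Fi)/F0×100 against no-sample wells. Three independent experiments.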

[2] = molecular target: T1, Amyloid-beta precursor protein; assay: Inhibition of amyloid beta (1 to 42) (unknown origin) aggregation incubated at 37 degC for 16 hrs by thioflavin T fluorescence assay
How it was run: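 Aβ42 at 40 μM (in DMSO/PBS pH 6.6), mixed 2:1:1 with sample and 80 μM ThT stock, shaken 15 min, then held at 37 °C for 16 h. Read by ThT fluorescence. IC50 measured only for samples with ≥60% inhibition: six concentrations, three independent experiments, mean % inhibition fitted to a four-parameter variable-slope log(inhibitor)–response curve.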

Drosophila = assay: Enhancement of short-term memory in Drosophila w1118 (isoCJ1) P35*H29.3 model of human Abeta42 transgenic Alzheimer's disease model assessed as increase in performance index at 100 uM fed to flies for 7 days by Pavlovian olfactory learning method; assay type: functional, organism-based
How it was run: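 Male flies: elav-GAL4c155 (P35) × UAS-Aβ42 (H29.3) F1, with 2U*H29.3 as normal controls. Newly hatched flies kept about 120 per vial and reared at 28 °C, 42% RH. Fed 100 μM (from 10 mM stock) in 50 μL daily for 4 h, days 2–8. Controls got matching DMSO. Pavlovian olfactory learning done in the dark at 24 °C, 70% RH. Read-out is performance index; two vials per PI.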

T1 sequence (P05067 whole entry): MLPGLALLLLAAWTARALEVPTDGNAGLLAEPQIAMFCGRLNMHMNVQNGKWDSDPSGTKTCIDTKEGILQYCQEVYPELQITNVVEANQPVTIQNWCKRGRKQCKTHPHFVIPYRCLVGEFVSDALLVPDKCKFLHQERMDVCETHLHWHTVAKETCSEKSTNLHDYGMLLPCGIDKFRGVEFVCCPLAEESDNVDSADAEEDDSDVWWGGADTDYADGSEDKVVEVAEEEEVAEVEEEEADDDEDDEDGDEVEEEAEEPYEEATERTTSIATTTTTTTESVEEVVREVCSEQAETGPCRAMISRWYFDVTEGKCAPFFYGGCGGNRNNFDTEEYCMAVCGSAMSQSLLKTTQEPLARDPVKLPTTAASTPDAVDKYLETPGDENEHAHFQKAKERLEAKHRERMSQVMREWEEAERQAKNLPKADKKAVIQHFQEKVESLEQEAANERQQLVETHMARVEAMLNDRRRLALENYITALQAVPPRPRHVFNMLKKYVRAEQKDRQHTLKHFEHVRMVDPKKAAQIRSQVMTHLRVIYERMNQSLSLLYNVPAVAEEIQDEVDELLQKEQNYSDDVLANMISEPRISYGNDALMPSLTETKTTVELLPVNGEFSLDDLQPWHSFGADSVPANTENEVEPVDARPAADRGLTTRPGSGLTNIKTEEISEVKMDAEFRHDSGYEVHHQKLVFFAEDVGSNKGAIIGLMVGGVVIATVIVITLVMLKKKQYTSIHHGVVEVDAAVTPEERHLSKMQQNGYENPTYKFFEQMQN

C[C@]1(O)c2ccc3c(c2C(=O)c2occ(CCO)c21)CCC3=O
inhibition [1]: 62.8%
IC50 [2]: 34.3 µM
Activity (Drosophila): Active

C[C@@]12C(=O)CC[C@H]1C1=C(C[C@H]2O)[C@@]2(C)CC[C@H](O)c3coc(c32)C1=O
inhibition [1]: 70.4%
IC50 [2]: 43.5 µM
Activity (Drosophila): Active

C[C@]1(O)c2ccc3c(c2C(=O)c2occ(CCCO)c21)CCC3=O
inhibition [1]: 89.5%
IC50 [2]: 28 µM
Activity (Drosophila): Active

C[C@]1(O)c2ccc3c(c2C(=O)c2occ([C@@H](O)CCO)c21)CCC3=O
inhibition [1]: 63.5%
IC50 [2]: 95.9 µM
Activity (Drosophila): Active

C[C@]12CC[C@H](O)c3coc(c31)C(=O)C1=C2[C@@H](O)C[C@]2(C)C(=O)CC[C@@H]12
inhibition [1]: 54.6%
Activity (Drosophila): Active

C[C@]12CCC(=O)c3coc(c31)C(=O)C1=C2[C@@H](O)C[C@]2(C)C(=O)CC[C@@H]12
inhibition [1]: 98.8%
IC50 [2]: 1.2 µM
Activity (Drosophila): Active

C[C@@]12c3ccc4c(c3C(=O)c3occ(c31)[C@@H](O)C[C@@H]2O)CCC4=O
inhibition [1]: 99%
IC50 [2]: 10.1 µM
Activity (Drosophila): Active

C[C@@]1(O)c2ccc3c(c2C(=O)c2occ([C@@H](O)CCO)c21)CCC3=O
inhibition [1]: 80.5%
IC50 [2]: 71.9 µM
Activity (Drosophila): Active

C[C@@]12c3ccc4c(c3C(=O)c3occ(c31)C(=O)C[C@H]2O)CCC4=O [DEMETHOXYVIRIDIN]
IC50 [2]: 13.4 µM

O=C(O[C@@H]1Cc2c(O)cc(O)cc2O[C@@H]1c1cc(O)c(O)c(O)c1)c1cc(O)c(O)c(O)c1 [EPIGALOCATECHIN GALLATE]
inhibition [1]: 95.1%
IC50 [2]: 0.5 µM
